Experimental data from BindingDB's records for doi:10.1021/acs.jnatprod.7b00271 (University of Eastern Piedmont, 2017).

Columns and labels:
[1] = target: T1, Nuclear factor erythroid 2-related factor 2 (Homo sapiens, UniProt Q16236); assay: Activation of Nrf2 (unknown origin) expressed in human HaCaT-ARE-luc cells after 6 hrs by luciferase reporter gene assay
T1 sequence (Q16236 whole entry): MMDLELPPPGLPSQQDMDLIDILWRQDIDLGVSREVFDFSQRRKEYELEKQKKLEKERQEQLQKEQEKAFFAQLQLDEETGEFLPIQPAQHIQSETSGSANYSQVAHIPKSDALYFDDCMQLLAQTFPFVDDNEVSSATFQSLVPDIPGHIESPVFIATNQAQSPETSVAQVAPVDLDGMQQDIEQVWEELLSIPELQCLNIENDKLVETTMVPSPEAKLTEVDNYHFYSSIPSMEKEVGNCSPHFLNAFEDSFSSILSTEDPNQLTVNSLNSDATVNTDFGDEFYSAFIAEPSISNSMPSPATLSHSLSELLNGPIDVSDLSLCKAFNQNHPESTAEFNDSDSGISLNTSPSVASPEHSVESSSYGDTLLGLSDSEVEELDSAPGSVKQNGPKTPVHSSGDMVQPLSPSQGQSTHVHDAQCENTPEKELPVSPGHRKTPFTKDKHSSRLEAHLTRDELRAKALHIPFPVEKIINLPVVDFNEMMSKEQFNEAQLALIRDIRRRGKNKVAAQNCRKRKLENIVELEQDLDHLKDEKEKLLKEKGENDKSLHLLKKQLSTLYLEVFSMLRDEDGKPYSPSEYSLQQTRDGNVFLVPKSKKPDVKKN
How it was run: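 HaCaT-ARE-Luc keratinocytes in DMEM with 10% FBS, 37 °C, 5% CO2, exposed to compounds for 6 h. Cells then washed with PBS and lysed (Tris-phosphate pH 7.8, MgCl2, DTT, Triton X-100, glycerol, 15 min RT). Luciferase RLU read on the supernatant and EC50 derived. Mean of at least five independent experiments.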

[2] = target: Signal transducer and activator of transcription 3 (Homo sapiens, UniProt P40763); assay: Inhibition of IFN-gamma stimulated STAT3 (unknown origin) expressed in human HeLa cells after 6 hrs by luciferase reporter gene assay
How it was run: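 HeLa-STAT3-Luc cells stimulated with γIFN (20 IU/mL) with or without compounds for 6 h. PBS-washed cells lysed 15 min at room temperature and luciferase RLU measured. Values expressed as percent inhibition of IFN-γ-induced activity (taken as 100%). Mean of at least five independent experiments.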

Sequence of Signal transducer and activator of transcription 3 (P40763 whole entry): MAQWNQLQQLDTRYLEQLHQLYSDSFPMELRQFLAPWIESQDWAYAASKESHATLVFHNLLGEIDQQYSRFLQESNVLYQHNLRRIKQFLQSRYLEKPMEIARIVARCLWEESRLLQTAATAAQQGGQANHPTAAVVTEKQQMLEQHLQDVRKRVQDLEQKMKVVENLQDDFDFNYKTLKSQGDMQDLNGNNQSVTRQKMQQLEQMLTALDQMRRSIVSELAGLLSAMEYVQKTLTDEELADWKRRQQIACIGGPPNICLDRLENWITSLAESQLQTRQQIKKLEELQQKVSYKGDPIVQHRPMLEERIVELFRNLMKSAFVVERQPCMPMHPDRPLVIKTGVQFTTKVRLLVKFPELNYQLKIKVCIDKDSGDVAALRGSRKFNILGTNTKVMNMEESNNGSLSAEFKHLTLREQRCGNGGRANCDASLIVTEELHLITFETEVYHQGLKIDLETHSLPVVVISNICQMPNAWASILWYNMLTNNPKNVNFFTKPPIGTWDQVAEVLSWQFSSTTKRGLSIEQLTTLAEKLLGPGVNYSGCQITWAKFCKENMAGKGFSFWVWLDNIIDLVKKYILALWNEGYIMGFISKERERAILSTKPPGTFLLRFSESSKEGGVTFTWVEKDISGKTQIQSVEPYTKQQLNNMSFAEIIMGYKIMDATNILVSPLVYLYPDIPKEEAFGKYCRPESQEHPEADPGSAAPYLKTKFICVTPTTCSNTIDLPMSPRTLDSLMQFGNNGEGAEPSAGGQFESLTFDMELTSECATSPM

Work on COC(=O)[C@]12CCC(C)(C)C[C@H]1C1=CC[C@@H]3[C@@]4(C)C=C(C#Cc5ccccc5)C(=O)C(C)(C)[C@@H]4CC[C@@]3(C)[C@]1(C)CC2 yielded an EC50 [1] of over 25 µM and an IC50 [2] of over 25 µM.

With COC(=O)[C@]12CCC(C)(C)C[C@H]1C1=CC[C@@H]3[C@@]4(C)CC(C#N)=C(O)C(C)(C)[C@@H]4CC[C@@]3(C)[C@]1(C)CC2 the EC50 [1] was over 25 µM and the IC50 [2] was over 25 µM.

CC1(C)CC[C@]2(C(=O)O)CC[C@]3(C)C(=CC[C@@H]4[C@@]5(C)CC[C@H](O)C(C)(C)[C@@H]5CC[C@]43C)[C@@H]2C1 [Oleanolic acid (OA)(Compound 1)] gave an IC50 [2] of over 50 µM.

COC(=O)[C@]12CCC(C)(C)C[C@H]1C1=CC[C@@H]3[C@@]4(C)C=C(c5ccc(OC)cc5)C(=O)C(C)(C)[C@@H]4CC[C@@]3(C)[C@]1(C)CC2 was tested, and the EC50 [1] was over 25 µM and the IC50 [2] was over 25 µM.

Compound COC(=O)[C@]12CCC(C)(C)C[C@H]1C1=CC[C@@H]3[C@@]4(C)C=C(Br)C(=O)C(C)(C)[C@@H]4CC[C@@]3(C)[C@]1(C)CC2 has an EC50 [1] of 11.5 µM and an IC50 [2] of over 25 µM.

Compound COC(=O)[C@]12CCC(C)(C)C[C@H]1C1=CC[C@@H]3[C@@]4(C)C=C(I)C(=O)C(C)(C)[C@@H]4CC[C@@]3(C)[C@]1(C)CC2 has an EC50 [1] of over 25 µM and an IC50 [2] of over 25 µM.

Work on COC(=O)[C@]12CCC(C)(C)C[C@H]1C1=CC[C@@H]3[C@@]4(C)C=C(OC(C)=O)C(=O)C(C)(C)[C@@H]4CC[C@@]3(C)[C@]1(C)CC2 yielded an EC50 [1] of over 25 µM and an IC50 [2] of over 25 µM.

Compound COC(=O)[C@]12CCC(C)(C)C[C@H]1C1=CC[C@@H]3[C@@]4(C)CCC(=O)C(C)(C)[C@@H]4CC[C@@]3(C)[C@]1(C)CC2 has an EC50 [1] of over 25 µM and an IC50 [2] of over 25 µM.

For COC(=O)[C@]12CCC(C)(C)C[C@H]1C1=CC[C@@H]3[C@@]4(C)CC(C=O)=C(O)C(C)(C)[C@@H]4CC[C@@]3(C)[C@]1(C)CC2, the EC50 [1] was over 25 µM and the IC50 [2] was over 25 µM.

Compound COC(=O)[C@]12CCC(C)(C)C[C@H]1C1=CC[C@@H]3[C@@]4(C)C=C(c5ccccc5)C(=O)C(C)(C)[C@@H]4CC[C@@]3(C)[C@]1(C)CC2 has an EC50 [1] of over 25 µM and an IC50 [2] of over 25 µM.

Work on COC(=O)[C@]12CCC(C)(C)C[C@H]1C1=CC[C@@H]3[C@@]4(C)C=C(C#N)C(=O)C(C)(C)[C@@H]4CC[C@@]3(C)[C@]1(C)CC2 yielded an EC50 [1] of 1.1 µM.

Work on COC(=O)[C@]12CCC(C)(C)C[C@H]1C1=CC[C@@H]3[C@@]4(C)C=C(c5ccc(C#N)cc5)C(=O)C(C)(C)[C@@H]4CC[C@@]3(C)[C@]1(C)CC2 yielded an EC50 [1] of over 25 µM and an IC50 [2] of over 25 µM.

COC(=O)[C@]12CCC(C)(C)C[C@H]1C1=CC[C@@H]3[C@@]4(C)C=C(C(=O)O)C(=O)C(C)(C)[C@@H]4CC[C@@]3(C)[C@]1(C)CC2 gave an EC50 [1] of 2.45 µM and an IC50 [2] of 25.7 µM.

COC(=O)[C@]12CCC(C)(C)C[C@H]1C1=CC[C@@H]3[C@@]4(C)C=CC(=O)C(C)(C)[C@@H]4CC[C@@]3(C)[C@]1(C)CC2 gave an EC50 [1] of over 25 µM and an IC50 [2] of over 25 µM.

Compound CCOC(=O)/C=C/C1=C[C@]2(C)[C@H]3CC=C4[C@@H]5CC(C)(C)CC[C@]5(C(=O)OC)CC[C@@]4(C)[C@]3(C)CC[C@H]2C(C)(C)C1=O has an EC50 [1] of over 25 µM and an IC50 [2] of over 25 µM.

Work on COC(=O)C1=C[C@]2(C)[C@H]3CC=C4[C@@H]5CC(C)(C)CC[C@]5(C(=O)OC)CC[C@@]4(C)[C@]3(C)CC[C@H]2C(C)(C)C1=O yielded an EC50 [1] of over 25 µM and an IC50 [2] of over 25 µM.

COC(=O)[C@]12CCC(C)(C)C[C@H]1[C@H]1C(=O)C=C3[C@@]4(C)C=C(C#N)C(=O)C(C)(C)[C@@H]4CC[C@@]3(C)[C@]1(C)CC2 [CDDO-Me, 2] gave an EC50 [1] of 0.06 µM.

In the case of COC(=O)[C@]12CCC(C)(C)C[C@H]1C1=CC[C@@H]3[C@@]4(C)Cc5cnoc5C(C)(C)[C@@H]4CC[C@@]3(C)[C@]1(C)CC2, the EC50 [1] is reported as over 25 µM and the IC50 [2] is reported as over 25 µM.
